The list is not random: actives were taken first. Their share in the collection is about 5.1%.
Hsp90 block = displaces geldanamycin probe from tumor Hsp90; P07900; inhibition, % at 30 µM; AID 429; NCI-N417 lysate Hsp90, Cy3B-geldanamycin FP displacement; 0.35% of 64,000 active;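 active = inhibition above 50%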;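 also: 0% = tracer plus lysate wells and 100% = tracer alone without lysate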
Ecoli WT expand = blocks growth of wild type E. coli BW25113; OD600 absorbance; growth inhibition, % at 100 µM; 0.15% of 98,000 active; AID 710;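 active = growth inhibition above about 50% at one test dose, limit read from the data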;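 also: growth measured after 20 h incubation at 37 °C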
tolC growth inh = growth inhibitors of E. coli BW25113 tolC mutant; OD615; growth inhibition, % at 10 µM (by protocol); 2.2% of 65,000 active;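 active = growth inhibition at or above a cutoff equal to the mean over every tested compound plus 3 SD, cut at about 60% in these data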;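 also: growth measured after 20 h incubation at 37 °C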
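Test system: tolC-deleted E. coli BW25113 | Medium: LB with kanamycin 50 µg/mL | Compound dosing: Single concentration, 10 µM final per compound | Schedule: 37 °C, 20 h exposure | Measured by: OD at 615 nm | Evaluation: Percent growth inhibition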
M1 antagonist = antagonists of rat M1 muscarinic receptor. 3.4% of 64,000 active. CHO-M1 cells, Fluo-4 calcium, ACh EC80 antagonist mode; active compounds read low. B-score at 10 µM. P08482;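 active = calcium fluorescence response, raw or row-and-column corrected B-score, differing from the plate sample mean either way at a set confidence level, mostly lower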
BAP1 inh = human BAP1 deubiquitinase inhibition. calls only at 20 µM. recombinant BAP1, Ub-AMC hydrolysis fluorescence kinetic; active compounds read low. Q92560. 0.48% of 72,000 active;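 active = activity remaining at or below 50% of control, provided the compound also passes the data quality filters; inactive = the rest, including low values that fail the filters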;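 also: 100% = DMSO wells rate and 0% = substrate alone blank rate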
Target sequence (Q92560 whole entry, looked up): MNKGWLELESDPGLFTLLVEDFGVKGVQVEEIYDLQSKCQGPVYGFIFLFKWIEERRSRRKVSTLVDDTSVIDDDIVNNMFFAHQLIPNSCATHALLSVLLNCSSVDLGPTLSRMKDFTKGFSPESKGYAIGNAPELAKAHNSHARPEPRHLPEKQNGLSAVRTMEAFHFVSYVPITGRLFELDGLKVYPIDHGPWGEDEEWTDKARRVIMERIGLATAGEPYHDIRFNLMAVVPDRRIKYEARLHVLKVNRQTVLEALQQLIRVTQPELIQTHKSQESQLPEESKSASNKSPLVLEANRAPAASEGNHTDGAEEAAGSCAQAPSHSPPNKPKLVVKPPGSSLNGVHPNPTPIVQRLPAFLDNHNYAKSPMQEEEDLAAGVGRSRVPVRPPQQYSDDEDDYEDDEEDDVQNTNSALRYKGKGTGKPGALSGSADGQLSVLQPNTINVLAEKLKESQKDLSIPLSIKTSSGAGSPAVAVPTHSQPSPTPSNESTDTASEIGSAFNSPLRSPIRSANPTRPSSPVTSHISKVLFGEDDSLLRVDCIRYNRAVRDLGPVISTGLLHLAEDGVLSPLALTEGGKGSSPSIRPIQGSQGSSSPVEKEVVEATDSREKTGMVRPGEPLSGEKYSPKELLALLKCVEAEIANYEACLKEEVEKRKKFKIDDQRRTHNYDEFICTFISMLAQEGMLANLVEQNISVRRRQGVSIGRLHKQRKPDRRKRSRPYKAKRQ
M1 ag = agonists of M1 muscarinic receptor; CHO-M1 cells, Fluo-4 calcium fluorescence, agonist mode; active compounds read high; B-score at 10 µM; 3% of 64,000 active; AID 626;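 active = fluorescence rise, raw or as B-score row- and column-corrected plate score, outside the 99.7% band of its plate's samples, either direction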
Active calls of the source: *; i = inactive; x = not tested or not shown.

SMILES | Hsp90 block | Ecoli WT expand | tolC growth inh | M1 antagonist | BAP1 inh | M1 ag
CCCc1cc(=O)oc2cc(OC(C)=O)cc(OC(C)=O)c12 | x | x | x | x | i | x
CC(C)c1ccc(OCc2ccc(C(=O)N3CCN(c4ccccn4)CC3)cc2)cc1 | -2 | -15 | 86* | 0.58 | i | -0.79
CC(C)c1ccc(Nc2nc(NCc3ccco3)nc(N3CCOCC3)n2)cc1 | -5 | -7 | 66* | -0.15 | i | 0.76
Cn1nc(CC(=O)NC2CCCCCCCCCCC2)c2ccccc2c1=O | x | 2 | x | x | x | x
O=c1c2c3c(sc2nc2n1CCCC2)CCCCC3 | x | -5 | x | x | x | x
CCSc1nnc(NC(=O)CSc2nccn2-c2cccc(C)c2C)s1 | 3 | 4 | 84* | 0.016 | i | -0.093
CCC(C(=O)Nc1nccs1)(C(F)(F)F)C(F)(F)F | -2 | -2 | 8 | -0.53 | i | 7.4*
CC1CCN(c2nc(-c3ccccc3)cc(C(F)(F)F)n2)CC1 | x | -5 | -14 | -0.12 | x | 1.3
Cc1ccc2oc(C(=O)NCc3ccc4c(c3)OCO4)c(C)c2c1 | -1 | -9 | 86* | -2 | i | -0.41
COc1ccc2c(c1)sc1nc(-c3ccccc3)cn12 | 2 | -11 | 99* | -0.69 | x | 0.011
N#Cc1nc(COc2ccccc2F)oc1NCCc1ccccc1 | -2 | 7 | 100* | -1.6 | i | -0.08
COc1ccccc1NC(=O)c1[nH]c(C)c(C(C)=O)c1C | -2 | -3 | -8 | 1.1 | i | 0.049
CCOC(=O)c1cnc(-n2nc(C)cc2C)nc1NC(C)c1ccccc1 (stereo not given) | 2 | -6 | 100* | -1.2 | i | -0.85
Cc1oc(-c2ccc(Cl)cc2)nc1CN1CCC(C(=O)N2CCN(Cc3ccccc3)CC2)CC1 | -3 | 15 | 18 | -1.8 | i | 2
Cc1ccc(C)c(C(=O)COC(=O)c2ccc(Br)o2)c1 | 1 | -2 | 31 | 2.2* | i | -0.021
Cc1ccc(Sc2nc3ccc(C)cn3c(=O)c2C=Nc2ccc(Cl)cc2)cc1 | x | x | x | x | i | x
O=C(O)c1ccc(S(=O)(=O)N2CCCCCC2)cc1 | x | 0 | x | x | x | x
C=CCn1c(=O)c2c(nc3n2CCN3c2cccc(Cl)c2C)n(C)c1=O | 1 | -3 | 1 | -0.72 | i | -0.79
Cn1c(=O)c2c(nc(N3CCCCCC3)n2Cc2cccc3ccccc23)n(C)c1=O | x | -9 | 74* | -0.54 | x | -0.26
c1ccc(-c2ccccc2-c2nc(-c3cccnc3)no2)cc1 | -6 | 4 | 98* | 0.49 | i | 1
O=[N+]([O-])c1ccc2nonc2c1Nc1ccc(Oc2ccccc2)cc1 | x | x | x | x | i | x
c1cncc(-c2nc(N3CCCCCC3)c3ccccc3n2)c1 | -5 | 0 | 95* | -0.8 | i | 0.025
O=C(c1ccco1)N1CCN(C(=O)c2cc(-c3ccccn3)nc3ccc(Cl)cc23)CC1 | -7 | 2 | 10 | -0.85 | i | 5.3*
COc1ccc(C(=O)Nc2c3c(nn2-c2ccccc2C)CSC3)cc1 | x | x | x | x | i | x
COc1ccc(C2CC(C(F)(F)F)n3nc(C(=O)Nc4cccc(Cl)c4)c(Cl)c3N2)cc1OC (stereo not given) | x | x | x | x | i | x
SMILES | Hsp90 block | Ecoli WT expand | tolC growth inh | M1 antagonist | BAP1 inh | M1 ag
COc1cccc(C(=O)Nc2cc(-c3nc4ccccc4[nH]3)ccc2C)c1 | x | x | x | x | i | x
CC(C)CN1C(=O)c2ccc(Oc3ccc([N+](=O)[O-])cc3)cc2C1=O | x | x | x | x | i | x
COc1ccc(OC)c(Nc2nc(-c3cccs3)cs2)c1 | -4 | -17 | 61* | 0.031 | i | -0.0009
c1ccc(Cn2nnc3c(N4CCN(Cc5ccc6c(c5)OCO6)CC4)ncnc32)cc1 | 3 | -24 | 61* | -1.2 | i | 0.0093
C=CCn1cnc2c(c1=O)c1nc3ccccc3nc1n2-c1ccccc1 | -4 | x | 5 | -14* | i | 0.02
Cc1cccc(Cn2c(SCCN3CCCCC3)nc3c2c(=O)[nH]c(=O)n3C)c1 | -1 | x | -6 | -3.6* | i | -0.036
CCCNC(=O)c1oc2ccc3c(c2c1C)C(=O)CC(C)(C)O3 | x | -1 | x | x | x | x
CC(C)N(C(=O)NC(=O)NCC1CCCO1)S(C)(=O)=O (stereo not given) | -2 | -5 | -14 | 0.44 | i | 0.27
Oc1c(CN2CCCCC2)cc(Br)c2cccnc12 | 2 | 100* | 100* | -0.14 | i | -1
CCn1c(C)cc2c(c1=O)C(c1ccccc1Br)C(C#N)=C(N)O2 (stereo not given) | -13 | -4 | -3 | x | x | x
COc1cc(C(=O)Nc2c3c(nn2-c2ccc([N+](=O)[O-])cc2)CSC3)cc(OC)c1OC | x | x | x | x | i | x
N#Cc1c(N=Cc2c[nH]c3ccccc23)oc(-c2ccccc2)c1-c1ccccc1 | x | x | x | x | i | x
COc1ccc(OC)c(/C=N/c2oc(-c3ccco3)c(-c3ccco3)c2C#N)c1 | 55* | 6 | 12 | -0.00024 | i | -0.22
CC1CCc2c(C(=O)Oc3cccc(-n4cnnn4)c3)csc2C1 (stereo not given) | x | -19 | 69* | 0.21 | x | -0.8
CC1CCN(S(=O)(=O)c2ccc(NC(=O)Cn3nnc(-c4ccccc4)n3)cc2)CC1 | -4 | -8 | 17 | 0.24 | i | -0.14
O=C(Nc1ccn(Cc2ccc(Cl)cc2)n1)c1ccc2c(c1)OCO2 | -8 | 7 | 63* | -0.4 | i | -0.38
CC1Oc2ccccc2N(Cc2ccccc2Cl)C1=O (stereo not given) | -5 | -9 | 61* | 0.00089 | i | 0.76
CC1=C(C(=O)OC2CCCCCC2)C(c2ccccc2I)NC(=O)N1C (stereo not given) | x | x | x | x | i | x
O=C1C2=C(SCCS2)C(=O)N1CCCO | -5 | -4 | -8 | 0.1 | i | 7.9*
CCOC(=O)N1CCC(c2cc(=O)n3[nH]c(C)c(-c4ccc(F)cc4)c3n2)CC1 | -2 | 6 | 99* | -0.76 | i | -0.12
CCN1CCN(Cc2ccc3c(c2)Cc2ccccc2-3)CC1 | -5 | x | -5 | -3.5* | i | 2.2
CCOc1ccc2nc(NC(=O)c3ccc(S(=O)(=O)N4CCc5ccccc5C4)cc3)sc2c1 | x | x | x | x | i | x
O=C(c1ccc(COc2ccccc2Br)o1)N1CCCCCC1 | -6 | -5 | 61* | -0.13 | i | -0.27
CCOC(=O)CC1=C(C(=O)OCC)C(c2ccc(C)o2)C(C#N)=C(N)O1 (stereo not given) | 0 | 13 | -21 | 0.058 | i | 0.29
Cc1cccc(NC(=O)CSc2nnc(-c3cc(C)n(-c4ccccc4)c3C)o2)c1C | -8 | -26 | 63* | 0.0061 | i | 0.075
Cc1cc2ccccc2n1CCNC(=O)c1ccccc1 | 3 | -5 | 14 | -0.99 | i | -1.9
COc1ccc(CCNS(=O)(=O)c2ccccc2)cc1OC | -2 | -2 | -13 | -0.37 | i | -0.056

Screens from PubChem.
